Screening results deposited in PubChem BioAssay by several laboratories.
STAT3 inh: IL-6 driven STAT3 reporter inhibitors, primary screen, U3A cells, luciferase, luminescence, MLSCN library; inhibition, % at 5.5 µM; 190,000 tested, 0.89% active; IL-6 STAT3-luciferase reporter; host cell line lacks STAT1;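 active = inhibition above the mean inhibition across all screened compounds plus 3 SD, cut at about 44% in these data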;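 note: 0% = DMSO only wells and 100% = 100 µM nifuroxazide control wells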
STAT1 blocker: STAT1 signaling inhibitors, primary screen, cell-based, HTS, luciferase reporter; NIH 3T3 STAT1-luciferase reporter, IFN-gamma, luminescence; inhibition, % at 5.5 µM; 200,000 tested, 0.35% active; AID 920, 2007;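 active = inhibition above a set limit, the mean inhibition across all tested compounds plus 3 SD, cut at about 34% in these data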;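 note: 0% = IFN-gamma with DMSO and 100% = IFN-gamma with 300 µM nifuroxazide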
STAT3 act: IL-6 driven STAT3 reporter potentiators, primary screen, U3A cells, luciferase, luminescence, MLSCN library; activation (% of control), % at 5.6 µM; AID 871, 2007; 190,000 tested, 0.91% active; IL-6 STAT3-luciferase reporter; 100% = signal with IL-6 EC80 alone;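 active = activation above the screen-wide mean of compound activation plus 3 SD, cut at about 130% in these data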;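 note: 0% = background luminescence of wells with medium and substrate only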
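Test system: human U3A cells carrying STAT3-luciferase construct; control set: IL-6-only wells as 100% reference; timing: compound pre-incubation 1 h before IL-6, then 6 h stimulation at 37 °C; also added: IL-6 stimulus at 33 ng/mL final; evaluation: % activation versus median of IL-6-stimulated wells; detection: reporter luminescence signal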
NF-kB neuron act: activators of NF-kB expression in neurons, primary screen, cell-based, HTS. 190,000 tested, 1.6% active. human neuronal cells, NF-kB reporter expression; active compounds read high. AID 1239, 2008. fold change at 12.5 µM; in the data active = fold change above about 3.3
STAT1 act: STAT1 signaling activators, primary screen, cell-based, HTS, luciferase reporter; 200,000 tested, 2.6% active; NIH 3T3 STAT1-luciferase reporter, IFN-gamma, luminescence; 100% = IFN-gamma alone, no compound; activation (% of control), % at 5.5 µM;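 active = activation above the screen-wide mean activation plus 3 SD, cut at about 130% in these data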;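 note: raw ratio to IFN-gamma control signal so 100% means no change and 0% no light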
APP 5'UTR act: activators of APP 5'UTR luciferase reporter, primary screen, SH-SY5Y cells | SH-SY5Y APP 5'UTR luciferase reporter, luminescence; zero percent = DMSO vehicle wells | activation, % at 2 µM | 190,000 tested, 1% active | AID 1276, 2008;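 active = activation above a set limit, based on mean plus 3 SD of controls, cut at about 140% in these data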
Numbers without * were called inactive; . = no result given. An excerpt weighted towards active compounds, which were near 4.9% of everything screened.

SMILES	STAT3 inh	STAT1 blocker	STAT3 act	NF-kB neuron act	STAT1 act	APP 5'UTR act
COc1ccc(-n2cccc2/C=C2/NC(=O)N(c3cccc(Cl)c3)C2=O)cc1	-3	-13	106	0.86	111	23
O=c1c(C=NCc2cccnc2)c(C(F)(F)F)[nH]n1-c1nc2ccccc2s1	56*	38*	54	1.5	64	95
Cc1ccc2nc(SCC(=O)Nc3cc(C(F)(F)F)ccc3N3CCOCC3)[nH]c2c1	-1	-10	107	3.6*	109	-94
CC(C)c1ccccc1NC(=O)CNC(C)c1ccc(F)cc1 (stereo not given)	-1	0	103	1.1	99	8
c1cc2c(cc1-c1csc(NNC3=NCCCCC3)n1)OCCO2	-6	-50	107	0.7	144*	80
Nc1ncc(Br)cc1N=Cc1ccccc1	12	-55	92	4.7*	149*	86
Clc1ccccc1-c1nnc2sc(-c3ccc4c(c3)OCO4)nn12	-3	-2	106	1.2	102	22
Clc1ccc(OCc2cn3cccnc3n2)c2ncccc12	-5	-26	107	1.3	124	18
Cc1cc(C(=O)CN2CCCCC2)c(C)n1-c1ccc(F)cc1	-15	-34	109	1.2	130*	29
Cn1nc(-c2ccc(Cl)cc2)c2cc(C(=O)N3CCCC3)sc21	-4	28	107	0.89	75	-5
Cc1ccc(-c2csc(NC(=O)c3ccno3)n2)cc1	2	-34	99	1.4	131*	13
COc1ccc(C2=NN(S(C)(=O)=O)C(c3ccc4nccnc4c3)C2)cc1 (stereo not given)	-14	-40	109	2.2	136*	41
COc1ccccc1N/N=C(\C#N)C(=N)N1CCOCC1	5	-5	98	1.1	103	1
Cc1cc(C)n2nc(-c3ccsc3-n3c(C)ccc3C)cc2n1	15	-3	96	1	103	6
COc1ccccc1-c1nc(-c2ccc(Br)cc2)no1	-38	-36	135*	4.7*	135*	162*
Cc1cc(NC(=O)c2ccc(N3CCCC3)c([N+](=O)[O-])c2)no1	15	-6	91	1	105	5
c1ccc(-c2ccccc2-c2nc(-c3ccncc3)no2)cc1	-27	-2	124	0.7	102	-3
COc1ccc(NC(=O)Nc2nc3c(s2)CCCC3)cc1	5	-53	98	4.9*	148*	150*
C/C(=N\Nc1cccc2cccnc12)c1ccc(N)cc1	9	-14	101	2.3	111	198*
NC(=O)C1(N2CCCCC2)CCN(C(=S)Nc2ccc(F)c(Cl)c2)CC1	8	-1	98	0.94	99	5
N#C/C(=N\Nc1ccccc1[N+](=O)[O-])C(=N)N1CCCCC1	18	-39	90	5.6*	136*	176*
COc1cccc(NC(=O)/C=C/c2ccco2)c1	-10	-29	108	3.7*	128	73
COc1ccc(N/C(C)=C/C(=O)c2ccccc2)cc1	4	-21	100	3.4*	118	23
CN1CCN(c2ccc(-c3ccnn3C(=O)Nc3cccc(C(F)(F)F)c3)cc2)CC1	5	-21	105	1.4	118	39
Cc1ccsc1/C=N/Nc1ncnc2nc[nH]c12	12	-43	91	2	138*	39
CC(=O)Nc1sc(N/N=C\c2cccc(Cl)c2)nc1-c1cccs1	-38	-15	133*	1	114	11
Cc1ccc(/C=N/Nc2ccc(C(=O)O)cc2)o1	-22	-27	122	3	125	125
CCc1cc(C(=O)NNC(=S)Nc2cccc(C)c2)cs1	6	-12	97	2.8	114	162*
COc1ccc(CNC(=O)COC(=O)c2cnccn2)cc1	1	13	100	0.94	88	-4
CC1=NN(Cc2c(C)nn(Cc3ccccc3)c2C)C(C)(C)C1	7	2	97	1.1	97	-10
